The values below come from ChEMBL document CHEMBL1146492, “Cytotoxic constituents of the twigs and leaves of Aglaia rubiginosa” (J Nat Prod, 2004).

One data set relates to Lu1. The data set is described as follows: Cytotoxicity against human Lu1 cells. The data set is classed as functional. As to conditions: for EC50: Homo sapiens, Lu1, read-out: ED50 (the source's name). The method in brief: (§1)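 Cytotoxicity was tested on a panel of human cancer cell lines following established protocols, with ED50 as the read-out. Extracts, fractions and isolates from twigs and leaves were run the same way.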

The test system of the next data set is Col2. The data set is described as follows: Cytotoxicity against human Col2 cells. The data set is classed as functional, cell-based. An outline of the steps:
as §1

A further data set deals with LNCaP. As to the kind of experiment: Cytotoxicity against human LNCAP cells. The data set is classed as functional. Particulars: for EC50: Homo sapiens, LNCaP, read-out: ED50 (the source's name). An outline of the steps:
as §1

Data set [1] is described as follows: Cytotoxicity against human telomerase reverse transcriptase expressing human RPE1 cells. The data set is classed as functional, TERT-RPE1. As to conditions: for EC50: Homo sapiens, RPE-1, read-out: ED50 (the source's name).
Data set [2] can be described thus: Cytotoxicity against HUVEC. Particulars: human, HUVEC cells; read-out: ED50 (the source's name). The data set is classed as cell-based.
The subject of the next data set is KB. The data set is described as follows: Cytotoxicity against human KB cells. The data set is classed as functional. Particulars: for EC50: Homo sapiens, KB, read-out: ED50 (the source's name). An outline of the steps:
as §1

[3] abbreviates: read-out: ED50 (the source's name).

For `CC(C)=CC[C@@H](O)[C@@H](C)[C@H]1CC[C@H]2C3=CCC4[C@@H](O)[C@@H](O)CC[C@]4(C)[C@H]3CC[C@]12C` (stereo partly drawn), the ED50 (with Lu1; in the data set with LNCaP; in data set [1]; with KB) was more than 1 µM throughout. In addition, the EC50 in the data set on Col2 (read-out: EC50) is more than 1 µM. In addition, the CC50 in data set [2] is more than 1 µM.
For `COc1ccc([C@@]23Oc4cc(OC)cc(OC)c4[C@]2(O)[C@H](OC(C)=O)C[C@H]3c2ccccc2)cc1`, the EC50 was determined as 0.21 µM with Lu1; 0.189 µM with Col2 (setting [3]); 0.273 µM in the data set on LNCaP; 0.21 µM in data set [1]; 0.147 µM with KB. For the same molecule, in data set [2], the CC50 amounted to 0.231 µM.
Regarding `C=C(C)[C@@H]1CC[C@]2(C)[C@H](CC[C@@H]3[C@@H]([C@@](C)(O)C/C=C/C(C)(C)O)CC[C@]32C)[C@@]1(C)CCC(=O)O`, the ED50 (in the data set on Lu1; in the data set with LNCaP; in data set [1]; in the data set on KB) was more than 1 µM in each case. In addition, in the data set with Col2 (read-out: EC50), the EC50 is more than 1 µM. Further, the CC50 in data set [2] is more than 1 µM.
Consider `C=C(C)[C@@H]1CC[C@]2(C)[C@H](CC[C@@H]3[C@@H]([C@@](C)(O)C/C=C/C(C)(C)O)CC[C@]32C)[C@@]1(C)CCC(=O)OC`, for which the ED50 (in the data set on Lu1; in the data set with LNCaP; in data set [1]; in the data set with KB) was more than 1 µM each time. In addition, the EC50 with Col2 (read-out: EC50) is more than 1 µM. In addition, the CC50 in data set [2] is more than 1 µM.
As for `COc1ccc(-c2oc3cc(OC)cc(O)c3c(=O)c2OC)cc1`, the ED50 (in the data set on Lu1; with LNCaP; in data set [1]; with KB) was more than 1 µM throughout. Besides, the EC50 in the data set on Col2 (read-out: EC50) was more than 1 µM. The CC50 in data set [2] was more than 1 µM.
Regarding `COC(=O)[C@H]1[C@@H](O)[C@@]2(O)c3c(OC)cc(OC)cc3O[C@@]2(c2ccc(OC)cc2)[C@@H]1c1ccccc1` [AGLAFOLIN], the EC50 was found to be 0.163 µM in the data set with Lu1; 0.243 µM in the data set on Col2 (setting [3]); 0.325 µM with LNCaP; 0.183 µM in data set [1]; 0.142 µM with KB. Further, the CC50 in data set [2] stood at 0.203 µM.
Regarding `CC(C)(O)[C@@H]1CC[C@@](C)([C@H]2CC[C@]3(C)[C@@H]2CC[C@@H]2[C@@]4(C)CCC(=O)C(C)(C)[C@@H]4CC[C@]23C)O1` [CABRALEONE], the ED50 (in the data set on Lu1; with LNCaP; in data set [1]; in the data set on KB) was more than 1 µM each time. The EC50 in the data set on Col2 (read-out: EC50) is more than 1 µM. Also, the CC50 in data set [2] was more than 1 µM.
Consider `CC[C@@]1(O)C(=O)OCc2c1cc1n(c2=O)Cc2cc3ccccc3nc2-1` [CAMPTOTHECIN], for which the EC50 with Lu1 worked out at 0.029 µM; in the data set on Col2 (setting [3]), 0.057 µM; in the data set on LNCaP it was 0.028 µM; in data set [1], 0.23 µM; in the data set on KB, 0.022 µM. The CC50 in data set [2] is 0.258 µM.
Take `O=C1C[C@@H](c2ccc(O)c(O)c2)Oc2cc(O)cc(O)c21` [ERIODICTYOL]: the ED50 (in the data set on Lu1; with LNCaP; in data set [1]; in the data set on KB) was more than 1 µM in each case. Further, the EC50 in the data set on Col2 (read-out: EC50) was more than 1 µM. Moreover, the CC50 in data set [2] is more than 1 µM.
Take `O=C1C[C@@H](c2ccc(O)cc2)Oc2cc(O)cc(O)c21` [NARINGENIN]: the ED50 (in the data set on Lu1; in the data set with LNCaP; in data set [1]; with KB) was more than 1 µM each time. Further, in the data set on Col2 (read-out: EC50), the EC50 was more than 1 µM. Further, in data set [2], the CC50 was more than 1 µM.
Turning to `CC(=O)O[C@H]1C(=O)[C@@]2(C)[C@H]([C@H](OC(=O)c3ccccc3)[C@]3(O)C[C@H](OC(=O)[C@H](O)[C@@H](NC(=O)c4ccccc4)c4ccccc4)C(C)=C1C3(C)C)[C@]1(OC(C)=O)CO[C@@H]1C[C@@H]2O` [PACLITAXEL], the EC50 in the data set on Lu1 turned out to be 0.002 µM; in the data set with Col2 (setting [3]), 0.046 µM; in the data set with LNCaP, 0.005 µM; in data set [1] it was 0.023 µM; in the data set on KB, 0.0004 µM. Moreover, in data set [2], the CC50 stood at 0.105 µM.
For `COc1ccc([C@@]23Oc4cc(OC)cc(OC)c4[C@]2(O)[C@H](O)[C@H](C(=O)O)[C@H]3c2ccccc2)cc1` [ROCAGLOIC ACID], the EC50 with Lu1 was 0.063 µM; in the data set with Col2 (setting [3]) it was 0.209 µM; with LNCaP it was 0.104 µM; in data set [1], 0.209 µM; with KB, 0.204 µM. Moreover, the CC50 in data set [2] is 0.209 µM.
On to `C=C(C)[C@@H]1CC[C@]2(C)[C@H](CC[C@@H]3[C@@H]([C@]4(C)CC[C@H](C(C)(C)O)O4)CC[C@]32C)[C@@]1(C)CCC(=O)O` [SHOREIC ACID], for which the ED50 (in the data set with Lu1; in the data set with LNCaP; in data set [1]; in the data set on KB) was more than 1 µM in each case. Also, in the data set with Col2 (read-out: EC50), the EC50 was more than 1 µM. Further, the CC50 in data set [2] is more than 1 µM.
